{"source": "ChEMBL document CHEMBL1240353", "about": "(Antimicrob Agents Chemother, 2010)", "key": {"[1]": {"assay": "Inhibition of PBP2 in penicillin-resistant Enterococcus faecium D63r membranes assessed as inhibition of fluorescent ampicillin binding after 20 mins at 37 degC", "method_in_brief": "(§1)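 Competition assay on purified membrane preparations (300 μg protein). Membranes preincubated 20 min at 37°C with increasing β-lactam concentrations, then 1 h at 37°C with saturating 25 μM fluorescent ampicillin. Proteins resolved by SDS-PAGE and fluorography. IC50 is the concentration inhibiting 50% of fluorescent ampicillin labelling relative to a drug-free control.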"}, "[2]": {"assay": "Inhibition of PBP4 in penicillin-resistant Enterococcus faecium D63r membranes assessed as inhibition of fluorescent ampicillin binding after 20 mins at 37 degC", "method_in_brief": "as §1"}, "[3]": {"assay": "Inhibition of PBP5 in penicillin-resistant Enterococcus faecium D63r membranes assessed as inhibition of fluorescent ampicillin binding after 20 mins at 37 degC", "method_in_brief": "as §1"}, "[4]": {"assay": "Inhibition of PBP1 in penicillin-resistant Enterococcus faecium D63r membranes assessed as inhibition of fluorescent ampicillin binding after 20 mins at 37 degC", "method_in_brief": "as §1"}, "[5]": {"assay": "Inhibition of PBP3 in penicillin-resistant Enterococcus faecium D63r membranes assessed as inhibition of fluorescent ampicillin binding after 20 mins at 37 degC", "method_in_brief": "as §1"}, "Enterococcus faecium [6]": {"test_system": "Enterococcus faecium", "assay": "Antimicrobial activity against penicillin-resistant Enterococcus faecium D63r by microdilution method", "format": "functional"}, "[7]": {"assay": "Inhibition of PBP6 in penicillin-resistant Enterococcus faecium D63r membranes assessed as inhibition of fluorescent ampicillin binding after 20 mins at 37 degC", "method_in_brief": "as §1"}, "[8]": {"assay": "Inhibition of PBP2 in wild type Enterococcus faecium D63 membranes assessed as inhibition of fluorescent ampicillin binding after 20 mins at 37 degC", "method_in_brief": "as §1"}, "Enterococcus faecium [9]": {"test_system": "Enterococcus faecium", "assay": "Inhibition of Enterococcus faecium low-affinity PBP5fm assessed as rate constant for enzyme acylation by spectrophotometry", "method_in_brief": "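Soluble PBP 5fm (N-terminal membrane anchor removed), overproduced and purified without molecular sieve step. β-lactam ring opening followed at 319 nm, 30°C, 10 mM phosphate pH 7.0, 10 μM enzyme, across drug concentrations. Pseudo-first-order ka fitted from absorbance traces. k+2/K taken from slope of ka versus concentration.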"}, "[10]": {"assay": "Inhibition of PBP5 in wild type Enterococcus faecium D63 membranes assessed as inhibition of fluorescent ampicillin binding after 20 mins at 37 degC", "method_in_brief": "as §1"}, "Enterococcus faecium [11]": {"test_system": "Enterococcus faecium", "assay": "Antimicrobial activity against penicillin-resistant Enterococcus faecium D63r assessed as bacterial killing at 4 times MIC by time kill curve method", "format": "functional, organism-based"}, "[12]": {"assay": "Inhibition of PBP3 in wild type Enterococcus faecium D63 membranes assessed as inhibition of fluorescent ampicillin binding after 20 mins at 37 degC"}, "Enterococcus faecium [13]": {"test_system": "Enterococcus faecium", "assay": "Antimicrobial activity against Enterococcus faecium D63 assessed as bacterial killing at 4 times MIC by time kill curve method", "format": "functional, organism-based", "method_in_brief": "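Survivors counted at 0, 4 and 24 h of incubation at 37°C by plating serial dilutions (at least 10-fold, to limit carryover).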"}, "[14]": {"assay": "Inhibition of PBP1 in wild type Enterococcus faecium D63 membranes assessed as inhibition of fluorescent ampicillin binding after 20 mins at 37 degC"}, "[15]": {"assay": "Inhibition of PBP6 in wild type Enterococcus faecium D63 membranes assessed as inhibition of fluorescent ampicillin binding after 20 mins at 37 degC", "method_in_brief": "as §1"}, "[16]": {"assay": "Inhibition of PBP4 in wild type Enterococcus faecium D63 membranes assessed as inhibition of fluorescent ampicillin binding after 20 mins at 37 degC"}, "Enterococcus faecium [17]": {"test_system": "Enterococcus faecium", "assay": "Antimicrobial activity against Enterococcus faecium D63 by microdilution method", "format": "functional"}, "Staphylococcus aureus": {"test_system": "Staphylococcus aureus", "assay": "Inhibition of Staphylococcus aureus PBP2a assessed as rate constant for enzyme acylation by spectrophotometry"}}, "note": "Active and inactive are the calls of the source. No cut-off for these calls is given here.", "data": [{"smiles": "CO/N=C(\\C(=O)N[C@@H]1C(=O)N2C(C(=O)[O-])=C(C[N+]3(C)CCCC3)CS[C@H]12)c1csc(N)n1", "values": [{"measurement": "IC50", "setting": "[1]", "value": 0.6, "unit": "µg/mL"}, {"measurement": "IC50", "setting": "[2]", "value": "> 200", "unit": "µg/mL"}, {"measurement": "IC50", "setting": "[3]", "value": "> 200", "unit": "µg/mL"}, {"measurement": "IC50", "setting": "[4]", "value": 1.7, "unit": "µg/mL"}, {"measurement": "IC50", "setting": "[5]", "value": 0.5, "unit": "µg/mL"}, {"measurement": "MIC", "setting": "Enterococcus faecium [6]", "value": "> 100", "unit": "µg/mL"}, {"measurement": "IC50", "setting": "[7]", "value": "> 50", "unit": "µg/mL"}]}, {"smiles": "CC(C)(O/N=C(\\C(=O)N[C@@H]1C(=O)N2C(C(=O)[O-])=C(C[n+]3ccccc3)CS[C@H]12)c1csc(N)n1)C(=O)O", "note": "[CEFTAZIDIME]", "values": [{"measurement": "IC50", "setting": "[1]", "value": 0.5, "unit": "µg/mL"}, {"measurement": "IC50", "setting": "[2]", "value": "> 200", "unit": "µg/mL"}, {"measurement": "IC50", "setting": "[3]", "value": "> 200", "unit": "µg/mL"}, {"measurement": "IC50", "setting": "[4]", "value": 0.9, "unit": "µg/mL"}, {"measurement": "IC50", "setting": "[5]", "value": 0.04, "unit": "µg/mL"}, {"measurement": "MIC", "setting": "Enterococcus faecium [6]", "value": "> 100", "unit": "µg/mL"}, {"measurement": "IC50", "setting": "[7]", "value": "> 50", "unit": "µg/mL"}]}, {"smiles": "CC1(C)S[C@@H]2[C@H](NC(=O)Cc3ccccc3)C(=O)N2[C@H]1C(=O)O", "note": "[PENICILLIN G]", "values": [{"measurement": "IC50", "setting": "[1]", "value": 0.06, "unit": "µg/mL"}, {"measurement": "IC50", "setting": "[8]", "value": 0.1, "unit": "µg/mL"}, {"measurement": "INH", "setting": "Enterococcus faecium [9]", "value": 15, "unit": "M⁻¹ s⁻¹"}, {"measurement": "IC50", "setting": "[10]", "value": 75, "unit": "µg/mL"}, {"measurement": "IC50", "setting": "[2]", "value": 8, "unit": "µg/mL"}, {"measurement": "IC50", "setting": "[3]", "value": 55, "unit": "µg/mL"}, {"measurement": "inhibition", "setting": "Enterococcus faecium [11]", "value": "Active"}, {"measurement": "IC50", "setting": "[12]", "value": 1.3, "unit": "µg/mL"}, {"measurement": "inhibition", "setting": "Enterococcus faecium [13]", "value": "Active"}, {"measurement": "IC50", "setting": "[4]", "value": 1.6, "unit": "µg/mL"}, {"measurement": "IC50", "setting": "[14]", "value": 0.9, "unit": "µg/mL"}, {"measurement": "IC50", "setting": "[5]", "value": 0.6, "unit": "µg/mL"}, {"measurement": "MIC", "setting": "Enterococcus faecium [6]", "value": 70, "unit": "µg/mL"}, {"measurement": "IC50", "setting": "[15]", "value": 1.5, "unit": "µg/mL"}, {"measurement": "IC50", "setting": "[16]", "value": 10, "unit": "µg/mL"}, {"measurement": "IC50", "setting": "[7]", "value": 2, "unit": "µg/mL"}, {"measurement": "MIC", "setting": "Enterococcus faecium [17]", "value": 5, "unit": "µg/mL"}]}, {"smiles": "CC1(C)S[C@@H]2[C@H](NC(=O)[C@H](N)c3ccccc3)C(=O)N2[C@H]1C(=O)O", "note": "[AMPICILLIN]", "values": [{"measurement": "MIC", "setting": "Enterococcus faecium [6]", "value": 125, "unit": "µg/mL"}, {"measurement": "MIC", "setting": "Enterococcus faecium [17]", "value": 15, "unit": "µg/mL"}]}, {"smiles": "Nc1nc(/C(=N/O)C(=O)N[C@@H]2C(=O)N3C(C(=O)O)=C(/C=C4\\CCN([C@@H]5CCNC5)C4=O)CS[C@H]23)ns1", "note": "[CEFTOBIPROLE]", "values": [{"measurement": "IC50", "setting": "[1]", "value": 0.2, "unit": "µg/mL"}, {"measurement": "IC50", "setting": "[8]", "value": 0.2, "unit": "µg/mL"}, {"measurement": "INH", "setting": "Enterococcus faecium [9]", "value": 110, "unit": "M⁻¹ s⁻¹"}, {"measurement": "IC50", "setting": "[10]", "value": 0.7, "unit": "µg/mL"}, {"measurement": "IC50", "setting": "[2]", "value": 1.8, "unit": "µg/mL"}, {"measurement": "INH", "setting": "Staphylococcus aureus", "value": 8900, "unit": "M⁻¹ s⁻¹"}, {"measurement": "IC50", "setting": "[3]", "value": 1, "unit": "µg/mL"}, {"measurement": "inhibition", "setting": "Enterococcus faecium [11]", "value": "Active"}, {"measurement": "IC50", "setting": "[12]", "value": 0.6, "unit": "µg/mL"}, {"measurement": "inhibition", "setting": "Enterococcus faecium [13]", "value": "Active"}, {"measurement": "IC50", "setting": "[4]", "value": 0.7, "unit": "µg/mL"}, {"measurement": "IC50", "setting": "[14]", "value": 0.6, "unit": "µg/mL"}, {"measurement": "IC50", "setting": "[5]", "value": 0.5, "unit": "µg/mL"}, {"measurement": "MIC", "setting": "Enterococcus faecium [6]", "value": 8, "unit": "µg/mL"}, {"measurement": "IC50", "setting": "[15]", "value": "> 16", "unit": "µg/mL"}, {"measurement": "IC50", "setting": "[16]", "value": 1.5, "unit": "µg/mL"}, {"measurement": "MIC", "setting": "Enterococcus faecium [17]", "value": 2, "unit": "µg/mL"}]}]}
